Several values for one entry are separate records, joined by “and”; a condition that tells them apart may be missing. Identical values can stand only once.
How the values were obtained:
Rattus norvegicus [1] = experiment: Change in mean aortic flow after iv administration of 400 ug/Kg in anesthetized rats; format: functional
Summary of the method: (§1)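 Male Wistar rats (299 ± 3 g) were anesthetized with ethylurethane ip, tracheally cannulated and breathing spontaneously, at 37 °C, and stabilized for 60 min. Doses of 50-3200 µg/kg (ratio 2.0) in saline were injected by femoral vein, 50 µL each. Recordings: femoral arterial BP, electromagnetic abdominal-aortic flow, SV from integrated pulsatile flow, polygraphic RF. Peak changes, mean ± SE, n = 12 (n = 7 at 3200).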

Rattus norvegicus [2] = experiment: Change in mean aortic flow after iv administration of 1600 ug/Kg in anesthetized rats; format: functional; summary of the method: as §1
Rattus norvegicus [3] = experiment: Change in heart rate after iv administration of 1600 ug/kg compound (treatment with reserpine(5 mg/kg/day for 2 days, ip))in anesthetized rats; format: functional
Summary of the method: (§2)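 In anesthetized male Wistar rats, responses to iv compound (200–1600 µg/kg, ratio 2.0) were measured alone and under three pretreatments: continuous iv papaverine infusion (1 mg/kg/min), ip reserpine (5 mg/kg/day for 2 days), or iv hexamethonium (5 mg/kg). Peak changes are given as mean ± SE, n = 6 per group; p < 0.05 versus control.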

Rattus norvegicus [4] = experiment: Change in systolic blood pressure after iv administration of 1600 ug/Kg in the presence of adrenaline (agonist) in anesthetized rats; format: functional, Artery
Rattus norvegicus [5] = experiment: Change in systolic blood pressure after iv administration of 400 ug/Kg in the presence of noradrenaline (agonist) in anesthetized rats; format: functional, Artery
Summary of the method: (§3)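 Anesthetized male Wistar rats, two groups of 8, received 400 or 1600 µg/kg iv. Before and after this dose, iv agonist challenges were given: noradrenaline 1 µg/kg, adrenaline, acetylcholine 2.50 µg/kg, or isoprenaline. Systolic/diastolic BP, heart rate and dP/dt responses were recorded before (control) and after dosing; significance was set at p < 0.05 versus control.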

Rattus norvegicus [6] = experiment: Change in systolic blood pressure after iv administration of 1600 ug/Kg in the presence of isoprenaline (agonist) in anesthetized rats; format: functional, Artery
Rattus norvegicus [7] = experiment: Change in diastolic blood pressure after iv administration of 1600 ug/Kg compound (treatment with papaverine(1 mg/Kg/min, iv)in anesthetized rats; format: functional, Artery; summary of the method: as §2
Rattus norvegicus [8] = experiment: Change in mean aortic flow after iv administration of 3200 ug/Kg in anesthetized rats; format: functional; summary of the method: as §1
Rattus norvegicus [9] = experiment: Maximum rate of rise of the left ventricular isovolumetric pressure was measured after iv administration of 4.12 uM/Kg in anesthetized rats; format: functional, Heart left ventricle
Rattus norvegicus [10] = experiment: Maximum rate of rise of the left ventricular isovolumetric pressure after iv administration of 800 ug/Kg compound (treatment with hexamethonium (5 mg/Kg, iv)in anesthetized rats; format: functional, Heart left ventricle
Summary of the method: (§4)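 Anesthetized rats, n = 6 per group, received iv doses of 200–1600 µg/kg (ratio 2.0) either alone (control) or under pretreatment: continuous iv papaverine infusion 1 mg/kg/min, reserpine 5 mg/kg/day ip for 2 days, or hexamethonium 5 mg/kg iv. Peak changes in BP, heart rate and dP/dt recorded; means ± SE, p < 0.05 versus control.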

Rattus norvegicus [11] = experiment: Change in systolic blood pressure after iv administration of 800 ug/Kg compound (treatment with hexamethonium (5 mg/Kg, iv)in anesthetized rats; format: functional, Artery; summary of the method: as §4
Rattus norvegicus [12] = experiment: Change in diastolic blood pressure after iv administration of 1600 ug/Kg in the presence of adrenaline (agonist) in anesthetized rats; format: functional, Artery
Summary of the method: (§5)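 Urethane-anesthetized male Wistar rats (16 rats, two equal groups) received 400 or 1600 µg/kg compound iv. Cardiovascular responses to iv agonist boluses (noradrenaline 1 µg/kg, acetylcholine 2.50 µg/kg, adrenaline, isoprenaline) were measured before and after compound dosing. Peak responses are given as mean ± SE; p < 0.05 versus control mean.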

Rattus norvegicus [13] = experiment: Change in diastolic blood pressure after iv administration of 1600 ug/Kg in the presence of isoprenaline (agonist) in anesthetized rats; format: functional, Artery; summary of the method: as §5
Rattus norvegicus [14] = experiment: Change in heart rate after iv administration of 200 ug/Kg in anesthetized rats; format: functional
Summary of the method: (§6)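 Adult male Wistar rats under ip ethylurethane (10% w/v in saline, 1 mL/kg) with tracheal cannula and spontaneous breathing, kept at 37 °C. Arterial BP was recorded by femoral artery catheter; compound in saline (50 µL) was given via femoral vein at 50–3200 µg/kg, ratio 2.0. Peak change is given as mean ± SE, n = 12 (n = 7 at 3200 µg/kg).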

Rattus norvegicus [15] = experiment: Change in stroke volume after iv administration of 200 ug/Kg in anesthetized rats; format: functional; summary of the method: as §1
Rattus norvegicus [16] = experiment: Change in respiratory frequency after iv administration of 800 ug/Kg in anesthetized rats; format: functional; summary of the method: as §1
Rattus norvegicus [17] = experiment: Change in mean aortic flow after iv administration of 800 ug/Kg in anesthetized rats; format: functional; summary of the method: as §1
Rattus norvegicus [18] = experiment: Change in heart rate after iv administration of 400 ug/Kg in the presence of acetylcholine (agonist) in anesthetized rats; format: functional; summary of the method: as §5
Rattus norvegicus [19] = experiment: Change in diastolic blood pressure after iv administration of 1600 ug/Kg in the presence of noradrenaline (agonist) in anesthetized rats; format: functional, Artery; summary of the method: as §5
Rattus norvegicus [20] = experiment: Change in diastolic blood pressure after iv administration of 400 ug/Kg in anesthetized rats; format: functional, Artery; summary of the method: as §6
Rattus norvegicus [21] = experiment: Maximum rate of rise of the left ventricular isovolumetric pressure was measured after iv administration of 800 ug/Kg in anesthetized rats; format: functional, Heart left ventricle
Summary of the method: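 Urethane-anesthetized (10% w/v, […] ip in saline) adult male Wistar rats, trachea cannulated, breathing spontaneously, 37 °C. Femoral artery catheter for blood pressure, femoral vein for dosing. Sequential iv doses 50–3200 µg/kg (ratio 2.0) in saline, each given after parameters returned to baseline. Peak changes recorded; means ± SE, n = 12 (n = 7 at 3200 µg/kg).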

Rattus norvegicus [22] = experiment: Change in systolic blood pressure after iv administration of 400 ug/Kg in the presence of adrenaline (agonist) in anesthetized rats; format: functional, Artery; summary of the method: as §3
Rattus norvegicus [23] = experiment: Change in mean aortic flow after iv administration of 100 ug/Kg in anesthetized rats; format: functional; summary of the method: as §1
Rattus norvegicus [24] = experiment: Change in heart rate after iv administration of 800 ug/kg compound (treatment with reserpine(5 mg/kg/day for 2 days, ip))in anesthetized rats; format: functional
Summary of the method: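 Urethane-anesthetized male Wistar rats, 6 per group, received iv doses of 200-1600 µg/kg (ratio 2.0) given alone or under a pretreatment. Pretreatments were continuous iv papaverine infusion (1 mg/kg/min), reserpine 5 mg/kg/day ip for 2 days, or hexamethonium 5 mg/kg iv. Peak changes in femoral arterial BP and HR were recorded; values are mean ± SE.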

Rattus norvegicus [25] = experiment: Change in heart rate after iv administration of 1600 ug/Kg in anesthetized rats; format: functional; summary of the method: as §6
Rattus norvegicus [26] = experiment: Change in diastolic blood pressure after iv administration of 1600 ug/Kg in anesthetized rats; format: functional, Artery; summary of the method: as §6

In the case of `COc1ccc(C2C(c3ccc(OC)c(OC)c3)[C@H](C(=O)NCCCC/N=C(\N)NCC=C(C)C)[C@@H]2C(=O)NCCCC/N=C(\N)NCC=C(C)C)cc1OC` (stereo partly specified) [CARACASANDIAMIDE], the Mean aortic flow (Rattus norvegicus [1]) was -14 mL/min, the “Change in mean aortic flow” value (Rattus norvegicus [2]) was -49% and the Mean aortic flow (Rattus norvegicus [2]) was -36 mL/min. It also gave a Heart rate (Rattus norvegicus [3]) of -14 beats min-1, a BP (Rattus norvegicus [4]) of 14 mmHg and a BP (Rattus norvegicus [5]) of 31 mmHg. The BP (Rattus norvegicus [6]) was -43 mmHg, the BP (Rattus norvegicus [7]) was -29 mmHg and the “Change in mean aortic flow” value (Rattus norvegicus [8]) was -56%. It also gave a Mean aortic flow (Rattus norvegicus [8]) of -41 mL/min, a dP/dt (Rattus norvegicus [9]) of 3991 mmHg s-1 and a dP/dt (Rattus norvegicus [10]) of 4965 mmHg s-1. The BP (Rattus norvegicus [11]) was -50 mmHg, the BP (Rattus norvegicus [12]) was 3 mmHg and the BP (Rattus norvegicus [13]) was -66 mmHg. The “Change in heart rate” value (Rattus norvegicus [14]) was -4%, the Heart rate (Rattus norvegicus [14]) was -13 beats min-1 and the “Change in stroke volume” value (Rattus norvegicus [15]) was 11%. For the same molecule, the Stroke volume (Rattus norvegicus [15]) was 23 µL, the “Change in respiratory frequency” value (Rattus norvegicus [16]) was -15 beats min-1 and -16% and the “Change in mean aortic flow” value (Rattus norvegicus [17]) was -34%. For the same molecule, the Mean aortic flow (Rattus norvegicus [17]) was -25 mL/min, the Heart rate (Rattus norvegicus [18]) was -30 beats min-1 and the BP (Rattus norvegicus [19]) was 10 mmHg. For the same molecule, the BP (Rattus norvegicus [20]) was -17 mmHg, the “Change in BP” value (Rattus norvegicus [20]) was -22% and the “Change in dP/dt” value (Rattus norvegicus [21]) was 54%. The dP/dt (Rattus norvegicus [21]) was 3282 mmHg s-1, the BP (Rattus norvegicus [22]) was 21 mmHg and the “Change in mean aortic flow” value (Rattus norvegicus [23]) was 15%. For the same molecule, the Mean aortic flow (Rattus norvegicus [23]) was 11 mL/min, the Heart rate (Rattus norvegicus [24]) was -9 beats min-1 and the “Change in heart rate” value (Rattus norvegicus [25]) was -8%. For the same molecule, the Heart rate (Rattus norvegicus [25]) was -30 beats min-1, the BP (Rattus norvegicus [26]) was -43 mmHg and the “Change in BP” value (Rattus norvegicus [26]) was -55%.

— ChEMBL document CHEMBL1132342, “Novel hypotensive agents from Verbesina caracasana. 6. Synthesis and pharmacology of caracasandiamide” (1999)
